According to ChEMBL document CHEMBL3244231, “Synthesis and identification of the major metabolites of prazosin formed in dog and rat” (J Med Chem, 1977):

Assays:
Canis familiaris [1] = assay: Antihypertensive activity in anesthetized normotensive mongrel dog assessed as maximum decrease in blood pressure at 0.4 mg/kg, iv administered at 30 mins intervals; format: functional, Canis lupus familiaris
How it was run: (§1)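 Anesthetized normotensive mongrel dogs each received escalating iv doses of 0.1, 0.4 and 1.0 mg/kg at 30-min intervals. After each interval, the maximum fall in blood pressure (mm) was read against control. Doses refer to the amine salts and are uncorrected; one agent was given as free base. At least two dogs were used per compound, and ranges are reported.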

Canis familiaris [2] = assay: Antihypertensive activity in anesthetized normotensive mongrel dog assessed as maximum decrease in blood pressure at 1 mg/kg, iv administered at 30 mins intervals; format: functional, Canis lupus familiaris; how it was run: as §1
[3] = Drug metabolism in rat assessed as parent compound level in urine; format: ADME; conditions: read-out: Drug excretion
[4] = Drug metabolism in rat assessed as parent compound level in bile; format: ADME; conditions: read-out: Drug excretion
[5] = Drug metabolism in dog assessed as parent compound level in urine; format: ADME, Canis lupus familiaris; conditions: read-out: Drug excretion
[6] = Drug metabolism in dog assessed as parent compound level in bile; format: ADME, Canis lupus familiaris; conditions: read-out: Drug excretion
Canis familiaris [7] = assay: Antihypertensive activity in anesthetized normotensive mongrel dog assessed as maximum decrease in blood pressure at 0.1 mg/kg, iv administered at 30 mins intervals; format: functional, Canis lupus familiaris; how it was run: as §1

Structure (SMILES) | Activity (Canis familiaris [1]) [mmHg] | Activity (Canis familiaris [2]) [mmHg] | dose excreted [3] [%] | dose excreted [4] [%] | dose excreted [5] [%] | dose excreted [6] [%] | Activity (Canis familiaris [7]) [mmHg]
COc1cc2c(N)nc(N3CCN(C(=O)c4ccco4)CC3)nc2cc1O.O=S(=O)(O)O | 12 | 18 | – | – | – | – | –
COc1cc2nc(N3CCN(C(=O)c4ccco4)CC3)nc(N)c2cc1OC.Cl [PRAZOSIN HYDROCHLORIDE] | 45 | 55 | 6 | 6 | 6 | 6 | 20
COc1cc2nc(N3CCN(C(=O)c4ccco4)CC3)nc(N)c2cc1O.O=S(=O)(O)O | 10 | 15 | – | – | – | – | –
COc1cc2nc(N)nc(N)c2cc1OC | 3 | 23 | – | – | – | – | 0
